From ChEMBL document CHEMBL5329156, “Discovery and development of novel substituted monohydrazides as potent antifungal agents” (RSC Med Chem, 2023)
≈ marks a conversion by molar mass, not a printed value. Calls of active or inactive are those of the source. The rule behind the calls is not given here.

Experiments:
Candida albicans [1] = assay: Antifungal activity against Candida albicans ATCC 10231 assessed as fungal growth inhibition by double dilution method; assay type: functional
In short: (§1)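 Broth microdilution after CLSI M27-A3/M38-A2 with minor changes. Single colony grown overnight in YPD at 35 °C, 200 rpm. Compound final range 0.06-31.3 µg/mL; incubated 48 h at 35 °C.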

Candida albicans [2] = assay: Antifungal activity against Candida albicans ATCC 64124 assessed as fungal growth inhibition by double dilution method; assay type: functional
In short: (§2)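 Broth microdilution after CLSI M27-A3/M38-A2 with minor modifications. A single colony was grown overnight in YPD at 35 °C with shaking at 200 rpm. Cells were mixed 1:1 with compound (final 0.06-31.3 µg/mL, from DMSO stocks) and incubated 48 h at 35 °C.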

Candida albicans [3] = assay: Antifungal activity against itraconazole/fluconazole susceptible Candida albicans ATCC MYA-2876 assessed as fungal growth inhibition by double dilution method; assay type: functional; in short: as §2
Candida albicans [4] = assay: Antifungal activity against itraconazole/fluconazole resistant Candida albicans ATCC 90819 assessed as fungal growth inhibition by double dilution method; assay type: functional; in short: as §2
Candida albicans [5] = assay: Antifungal activity against itraconazole/fluconazole susceptible Candida albicans ATCC MYA-2310 assessed as fungal growth inhibition by double dilution method; assay type: functional; in short: as §2
Candida albicans [6] = assay: Antifungal activity against itraconazole/fluconazole resistant Candida albicans ATCC MYA-1237 assessed as fungal growth inhibition by double dilution method; assay type: functional; in short: as §2
Candida albicans [7] = assay: Antifungal activity against itraconazole/fluconazole resistant Candida albicans ATCC MYA-1003 assessed as fungal growth inhibition by double dilution method; assay type: functional; in short: as §2
Nakaseomyces glabratus [8] = assay: Antifungal activity against Candida glabrata ATCC 2001 assessed as fungal growth inhibition by double dilution method; assay type: functional; in short: as §1
Pichia kudriavzevii [9] = assay: Antifungal activity against Pichia kudriavzevii ATCC 6258 assessed as fungal growth inhibition by double dilution method; assay type: functional; in short: as §1
Nakaseomyces glabratus [10] = assay: Antifungal activity against Candida glabrata ATCC 22019 assessed as fungal growth inhibition by double dilution method; assay type: functional; in short: as §1
[Candida] auris [11] = Antifungal activity against Candida auris AR Bank # 0384 assessed as fungal growth inhibition by double dilution method; assay type: functional; conditions: Candidozyma auris; in short: as §1
[Candida] auris [12] = Antifungal activity against Candida auris AR Bank # 0390 assessed as fungal growth inhibition by double dilution method; assay type: functional; conditions: Candidozyma auris; in short: as §1
Cryptococcus neoformans = assay: Antifungal activity against Cryptococcus neoformans ATCC MYA-895 assessed as fungal growth inhibition by double dilution method; assay type: functional; in short: as §1
Aspergillus terreus = assay: Antifungal activity against Aspergillus terreus ATCC MYA-3633 assessed as fungal growth inhibition by double dilution method; assay type: functional
Aspergillus fumigatus [13] = assay: Antifungal activity against Aspergillus fumigatus NRRL 163 assessed as fungal growth inhibition by double dilution method; assay type: functional
Aspergillus flavus = assay: Antifungal activity against Aspergillus flavus ATCC MYA-3631 assessed as fungal growth inhibition by double dilution method; assay type: functional
Aspergillus nidulans = assay: Antifungal activity against Aspergillus nidulans ATCC 38163 assessed as fungal growth inhibition by double dilution method; assay type: functional
Aspergillus fumigatus [14] = assay: Antifungal activity against Aspergillus fumigatus NRRL 5109 assessed as fungal growth inhibition by double dilution method; assay type: functional
Aspergillus fumigatus [15] = assay: Antifungal activity against Aspergillus fumigatus NRRL 6113 assessed as fungal growth inhibition by double dilution method; assay type: functional
[Candida] auris [16] = Antifungal activity against Candida auris AR Bank # 381 assessed as fungal growth inhibition by double dilution method; assay type: functional; conditions: Candidozyma auris; in short: as §1
[Candida] auris [17] = Antifungal activity against Candida auris AR Bank # 382 assessed as fungal growth inhibition by double dilution method; assay type: functional; conditions: Candidozyma auris; in short: as §1
[Candida] auris [18] = Antifungal activity against Candida auris AR Bank # 383 assessed as fungal growth inhibition by double dilution method; assay type: functional; conditions: Candidozyma auris; in short: as §1
[Candida] auris [19] = Antifungal activity against Candida auris AR Bank # 384 assessed as fungal growth inhibition by double dilution method; assay type: functional; conditions: Candidozyma auris; in short: as §1
[Candida] auris [20] = Antifungal activity against Candida auris AR Bank # 385 assessed as fungal growth inhibition by double dilution method; assay type: functional; conditions: Candidozyma auris; in short: as §1
[Candida] auris [21] = Antifungal activity against Candida auris AR Bank # 386 assessed as fungal growth inhibition by double dilution method; assay type: functional; conditions: Candidozyma auris; in short: as §1
[Candida] auris [22] = Antifungal activity against Candida auris AR Bank # 387 assessed as fungal growth inhibition by double dilution method; assay type: functional; conditions: Candidozyma auris; in short: as §1
[Candida] auris [23] = Antifungal activity against Candida auris AR Bank # 388 assessed as fungal growth inhibition by double dilution method; assay type: functional; conditions: Candidozyma auris; in short: as §1
[Candida] auris [24] = Antifungal activity against Candida auris AR Bank # 389 assessed as fungal growth inhibition by double dilution method; assay type: functional; conditions: Candidozyma auris; in short: as §1
[Candida] auris [25] = Antifungal activity against Candida auris AR Bank # 390 assessed as fungal growth inhibition by double dilution method; assay type: functional; conditions: Candidozyma auris; in short: as §1
Candida duobushaemulonii [26] = assay: Antifungal activity against Candida duobushaemulonii AR Bank # 391 assessed as fungal growth inhibition by double dilution method; assay type: functional; conditions: Candidozyma duobushaemuli; in short: as §1
Candida duobushaemulonii [27] = assay: Antifungal activity against Candida duobushaemulonii AR Bank # 392 assessed as fungal growth inhibition by double dilution method; assay type: functional; conditions: Candidozyma duobushaemuli; in short: as §1
[Candida] haemuloni [28] = Antifungal activity against Candida haemulonii AR Bank # 393 assessed as fungal growth inhibition by double dilution method; assay type: functional; conditions: Candidozyma haemuli; in short: as §1
Candida duobushaemulonii [29] = assay: Antifungal activity against Candida duobushaemulonii AR Bank # 394 assessed as fungal growth inhibition by double dilution method; assay type: functional; conditions: Candidozyma duobushaemuli; in short: as §1
[Candida] haemuloni [30] = Antifungal activity against Candida haemulonii AR Bank # 395 assessed as fungal growth inhibition by double dilution method; assay type: functional; conditions: Candidozyma haemuli; in short: as §1
Kodamaea ohmeri = assay: Antifungal activity against Kodamaea ohmeri AR Bank # 396 assessed as fungal growth inhibition by double dilution method; assay type: functional; in short: as §1
Pichia kudriavzevii [31] = assay: Antifungal activity against Pichia kudriavzevii AR Bank # 397 assessed as fungal growth inhibition by double dilution method; assay type: functional; in short: as §1
Clavispora lusitaniae = assay: Antifungal activity against Clavispora lusitaniae AR Bank # 398 assessed as fungal growth inhibition by double dilution method; assay type: functional; in short: as §1
Saccharomyces cerevisiae [32] = assay: Antifungal activity against Saccharomyces cerevisiae AR Bank # 399 assessed as fungal growth inhibition by double dilution method; assay type: functional; in short: as §1
Saccharomyces cerevisiae [33] = assay: Antifungal activity against Saccharomyces cerevisiae AR Bank # 400 assessed as fungal growth inhibition by double dilution method; assay type: functional; in short: as §1
J774.A1 = assay: Cytotoxicity against J774A.1 cells assessed as reduction in cell viability at 31.3 microg/ml; assay type: toxicity, cell-based; conditions: mouse, dose 31.3 µg/ml
In short: (§3)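 Cells in DMEM with 10% FBS and 1% Pen/Strep, seeded at 10,000 cells/well and held overnight at 37 °C, 5% CO2. Compounds added at final 31.3-0.12 µg/mL (0.05% DMSO vehicle) for 24 h. Resazurin then added for 6 h; fluorescence read at ex 560/em 590. Triton X-100 1% as positive control; values normalized to vehicle. Run in quadruplicate.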

HEK293 = assay: Cytotoxicity against human HEK-293 cells assessed as reduction in cell viability at 31.3 microg/ml; assay type: toxicity, cell-based; conditions: dose 31.3 µg/ml; in short: as §3
HepG2 = assay: Cytotoxicity against human HepG2 cells assessed as reduction in cell viability upto 31.3 microg/ml; assay type: toxicity, cell-based; conditions: dose < 31.3 µg/ml; in short: as §3
Candida albicans [34] = assay: Antifungal activity against Candida albicans ATCC 10231 assessed as fungal growth inhibition by time kill studies; assay type: functional, organism-based
In short: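 Overnight YPD culture (35 °C, 200 rpm) diluted in RPMI 1640 to ~1×10⁵ CFU/mL. […] Samples at 0, 3, 6, 9, 12, 18 and 24 h were 10-fold diluted and plated on PDA; colonies counted after 48 h at 35 °C. Run in duplicate.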

Candida albicans [35] = assay: Antibiofilm activity against Candida albicans ATCC 10231 assessed as reduction in biofilm production at 1.96 to 3.9 microg/ml by biofilm formation assay; assay type: functional, organism-based; conditions: dose 1.96-3.9 µg/ml
Candida albicans [36] = assay: Antibiofilm activity against Candida albicans ATCC 10231 assessed as reduction in preformed biofilm production by biofilm formation assay; assay type: functional, organism-based
In short: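 After PBS washes, XTT 0.5 mg/mL with 1 µM menadione added, 3 h at 37 °C in the dark; absorbance read at 450 nm.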

Structure (SMILES): O=C(NNc1cccc(Cl)c1)c1ccccn1
- MIC (Candida albicans [1]): 0.12 mg/L (≈ 0.484 µM)
- MIC (Candida albicans [2]): 0.98 mg/L (≈ 3.96 µM)
- MIC (Candida albicans [3]): 0.98 mg/L (≈ 3.96 µM)
- MIC (Candida albicans [4]): 0.49 mg/L (≈ 1.98 µM)
- MIC (Candida albicans [5]): 0.98 mg/L (≈ 3.96 µM)
- MIC (Candida albicans [6]): 0.98 mg/L (≈ 3.96 µM)
- MIC (Candida albicans [7]): 0.49 mg/L (≈ 1.98 µM)
- MIC (Nakaseomyces glabratus [8]): 1.95 mg/L (≈ 7.87 µM)
- MIC (Pichia kudriavzevii [9]): 0.49 mg/L (≈ 1.98 µM)
- MIC (Nakaseomyces glabratus [10]): 1.95 mg/L (≈ 7.87 µM)
- MIC ([Candida] auris [11]): 0.98 mg/L (≈ 3.96 µM)
- MIC ([Candida] auris [12]): 0.98 mg/L (≈ 3.96 µM)
- MIC (Cryptococcus neoformans): 0.12 mg/L (≈ 0.484 µM)
- MIC (Aspergillus terreus): 0.98 mg/L (≈ 3.96 µM)
- MIC (Aspergillus fumigatus [13]): > 31.3 mg/L
- MIC (Aspergillus flavus): > 31.3 mg/L
- MIC (Aspergillus nidulans): 0.24 mg/L (≈ 0.969 µM)
- MIC (Aspergillus fumigatus [14]): > 31.3 mg/L
- MIC (Aspergillus fumigatus [15]): > 31.3 mg/L
- MIC ([Candida] auris [16]): 0.98 mg/L (≈ 3.96 µM)
- MIC ([Candida] auris [17]): 0.49 mg/L (≈ 1.98 µM)
- MIC ([Candida] auris [18]): 0.49 mg/L (≈ 1.98 µM)
- MIC ([Candida] auris [19]): 0.98 mg/L (≈ 3.96 µM)
- MIC ([Candida] auris [20]): 0.49 mg/L (≈ 1.98 µM)
- MIC ([Candida] auris [21]): 0.24 mg/L (≈ 0.969 µM)
- MIC ([Candida] auris [22]): 0.49 mg/L (≈ 1.98 µM)
- MIC ([Candida] auris [23]): 0.49 mg/L (≈ 1.98 µM)
- MIC ([Candida] auris [24]): 0.49 mg/L (≈ 1.98 µM)
- MIC ([Candida] auris [25]): 0.49 mg/L (≈ 1.98 µM)
- MIC (Candida duobushaemulonii [26]): 0.24 mg/L (≈ 0.969 µM)
- MIC (Candida duobushaemulonii [27]): 0.24 mg/L (≈ 0.969 µM)
- MIC ([Candida] haemuloni [28]): 0.12 mg/L (≈ 0.484 µM)
- MIC (Candida duobushaemulonii [29]): 12 mg/L (≈ 48.4 µM)
- MIC ([Candida] haemuloni [30]): ≤ 0.06 mg/L
- MIC (Kodamaea ohmeri): 0.12 mg/L (≈ 0.484 µM)
- MIC (Pichia kudriavzevii [31]): 0.12 mg/L (≈ 0.484 µM)
- MIC (Clavispora lusitaniae): 0.98 mg/L (≈ 3.96 µM)
- MIC (Saccharomyces cerevisiae [32]): 0.98 mg/L (≈ 3.96 µM)
- MIC (Saccharomyces cerevisiae [33]): 0.98 mg/L (≈ 3.96 µM)
- Activity (J774.A1): Non-Toxic
- Activity (HEK293): Non-Toxic
- Activity (HepG2): Non-Toxic
- Activity (Candida albicans [34]): Dose-Dependent Effect
- Activity (Candida albicans [35]): Active
- Activity (Candida albicans [36]): inactive
